Structures are written as SMILES. Converted amounts (≈) assume the structure as drawn.

The subject of series [1] is Pseudomonas aeruginosa. Description: Antimicrobial activity against Pseudomonas aeruginosa PAO1 after 18 to 20 hrs by broth microdilution. In kind it is functional. In short, it runs like this: (§1)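 Broth microdilution followed CLSI guidelines in Mueller Hinton broth. Inocula were grown 18–20 h at 35 °C on blood agar. Compound in DMSO was tested in doubling dilutions from 64 to 0.06 µg/mL, at 2% DMSO final. Plates were incubated 18–20 h and read at OD 620 nm. MIC was taken as the concentration giving >90% growth inhibition.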

Series [2] has as its system Staphylococcus aureus. Description: Antimicrobial activity against methicillin-susceptible Staphylococcus aureus after 18 to 20 hrs by broth microdilution. The series is classed as functional. In short, it runs like this: as §1
Series [3] can be described thus: Clearance in rat at 10 mg/kg, iv. The series is classed as ADME, organism-based. More on the design: dose 10 mg/kg, route intravenous. The conditions noted are these: in vivo. In short, it runs like this: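 Male rats (Wistar Han) and Beagle dogs received 10 mg/kg as a 15 min iv infusion. Serial 200 µL whole-blood samples were taken from 0 to 24 h. Plasma levels were measured by LC–MS/MS against a standard curve after methanol protein precipitation. Parameters were estimated non-compartmentally.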

A short description of series [4]: Bioavailability in rat at 10 mg/kg, […]. In kind it is ADME, organism-based. Conditions: in vivo.
For series [5], the target named is T1, Potassium voltage-gated channel subfamily KQT member 1 (Homo sapiens, UniProt P51787).
T1 sequence (P51787 whole entry): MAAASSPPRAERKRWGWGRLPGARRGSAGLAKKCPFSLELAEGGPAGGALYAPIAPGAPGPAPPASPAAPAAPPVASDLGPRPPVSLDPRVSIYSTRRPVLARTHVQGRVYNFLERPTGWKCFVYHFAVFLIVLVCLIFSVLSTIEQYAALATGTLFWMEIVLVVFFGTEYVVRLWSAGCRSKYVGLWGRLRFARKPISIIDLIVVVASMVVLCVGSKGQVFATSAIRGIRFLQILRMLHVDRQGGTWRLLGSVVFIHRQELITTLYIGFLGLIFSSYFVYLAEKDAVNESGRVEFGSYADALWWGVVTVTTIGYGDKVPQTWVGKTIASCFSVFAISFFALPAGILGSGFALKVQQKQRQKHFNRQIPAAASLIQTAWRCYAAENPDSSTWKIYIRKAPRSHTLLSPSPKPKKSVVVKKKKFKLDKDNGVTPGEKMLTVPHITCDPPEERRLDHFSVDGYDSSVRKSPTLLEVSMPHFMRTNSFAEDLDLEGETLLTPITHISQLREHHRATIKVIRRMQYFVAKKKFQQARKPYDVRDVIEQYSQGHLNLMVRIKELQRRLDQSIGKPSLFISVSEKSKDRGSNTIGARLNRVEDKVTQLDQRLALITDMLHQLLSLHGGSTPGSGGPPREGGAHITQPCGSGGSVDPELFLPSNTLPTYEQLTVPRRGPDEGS
Kind of series: Inhibition of potassium channel IKs (unknown origin). In short, it runs like this:
(§2)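 Automated IonWorks patch clamp was run on CHO or HEK cells expressing each channel. A channel-specific voltage pulse was applied before compound and again about 3 min after addition.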

Series [6] deals with T2, A-type voltage-gated potassium channel KCND3 (Homo sapiens, UniProt Q9UK17).
T2 sequence (Q9UK17 whole entry): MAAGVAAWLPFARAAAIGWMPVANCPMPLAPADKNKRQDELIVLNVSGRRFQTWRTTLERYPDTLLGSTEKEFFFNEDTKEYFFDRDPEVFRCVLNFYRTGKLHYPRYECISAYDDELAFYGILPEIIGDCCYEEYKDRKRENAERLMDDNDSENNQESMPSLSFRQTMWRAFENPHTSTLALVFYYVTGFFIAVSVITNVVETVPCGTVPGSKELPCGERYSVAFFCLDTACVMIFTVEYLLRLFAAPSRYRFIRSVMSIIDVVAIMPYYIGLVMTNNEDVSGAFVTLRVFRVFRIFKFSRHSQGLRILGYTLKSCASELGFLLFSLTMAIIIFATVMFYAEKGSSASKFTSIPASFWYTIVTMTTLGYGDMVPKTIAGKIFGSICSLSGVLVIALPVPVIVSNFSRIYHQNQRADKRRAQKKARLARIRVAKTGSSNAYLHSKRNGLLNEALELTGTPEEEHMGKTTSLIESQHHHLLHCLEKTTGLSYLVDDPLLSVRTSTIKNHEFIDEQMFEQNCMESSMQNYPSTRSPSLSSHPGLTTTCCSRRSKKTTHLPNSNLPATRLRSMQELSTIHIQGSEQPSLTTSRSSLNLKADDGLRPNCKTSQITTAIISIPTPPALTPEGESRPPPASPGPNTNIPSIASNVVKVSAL
Kind of series: Inhibition of potassium channel Kv4.3 (unknown origin). In short, it runs like this: as §2

Series [7] concerns the target Sodium channel protein type 5 subunit alpha (Homo sapiens, UniProt Q14524). Kind of series: Inhibition of […] channel Nav1.5 (unknown origin). Summed up: as §2
Series [8] addresses Voltage-dependent L-type calcium channel subunit alpha-1C (Homo sapiens, UniProt Q13936). Description: Inhibition of […] channel Cav1.2 (unknown origin). Summed up:
as §2

Sequence of Sodium channel protein type 5 subunit alpha (Q14524 whole entry): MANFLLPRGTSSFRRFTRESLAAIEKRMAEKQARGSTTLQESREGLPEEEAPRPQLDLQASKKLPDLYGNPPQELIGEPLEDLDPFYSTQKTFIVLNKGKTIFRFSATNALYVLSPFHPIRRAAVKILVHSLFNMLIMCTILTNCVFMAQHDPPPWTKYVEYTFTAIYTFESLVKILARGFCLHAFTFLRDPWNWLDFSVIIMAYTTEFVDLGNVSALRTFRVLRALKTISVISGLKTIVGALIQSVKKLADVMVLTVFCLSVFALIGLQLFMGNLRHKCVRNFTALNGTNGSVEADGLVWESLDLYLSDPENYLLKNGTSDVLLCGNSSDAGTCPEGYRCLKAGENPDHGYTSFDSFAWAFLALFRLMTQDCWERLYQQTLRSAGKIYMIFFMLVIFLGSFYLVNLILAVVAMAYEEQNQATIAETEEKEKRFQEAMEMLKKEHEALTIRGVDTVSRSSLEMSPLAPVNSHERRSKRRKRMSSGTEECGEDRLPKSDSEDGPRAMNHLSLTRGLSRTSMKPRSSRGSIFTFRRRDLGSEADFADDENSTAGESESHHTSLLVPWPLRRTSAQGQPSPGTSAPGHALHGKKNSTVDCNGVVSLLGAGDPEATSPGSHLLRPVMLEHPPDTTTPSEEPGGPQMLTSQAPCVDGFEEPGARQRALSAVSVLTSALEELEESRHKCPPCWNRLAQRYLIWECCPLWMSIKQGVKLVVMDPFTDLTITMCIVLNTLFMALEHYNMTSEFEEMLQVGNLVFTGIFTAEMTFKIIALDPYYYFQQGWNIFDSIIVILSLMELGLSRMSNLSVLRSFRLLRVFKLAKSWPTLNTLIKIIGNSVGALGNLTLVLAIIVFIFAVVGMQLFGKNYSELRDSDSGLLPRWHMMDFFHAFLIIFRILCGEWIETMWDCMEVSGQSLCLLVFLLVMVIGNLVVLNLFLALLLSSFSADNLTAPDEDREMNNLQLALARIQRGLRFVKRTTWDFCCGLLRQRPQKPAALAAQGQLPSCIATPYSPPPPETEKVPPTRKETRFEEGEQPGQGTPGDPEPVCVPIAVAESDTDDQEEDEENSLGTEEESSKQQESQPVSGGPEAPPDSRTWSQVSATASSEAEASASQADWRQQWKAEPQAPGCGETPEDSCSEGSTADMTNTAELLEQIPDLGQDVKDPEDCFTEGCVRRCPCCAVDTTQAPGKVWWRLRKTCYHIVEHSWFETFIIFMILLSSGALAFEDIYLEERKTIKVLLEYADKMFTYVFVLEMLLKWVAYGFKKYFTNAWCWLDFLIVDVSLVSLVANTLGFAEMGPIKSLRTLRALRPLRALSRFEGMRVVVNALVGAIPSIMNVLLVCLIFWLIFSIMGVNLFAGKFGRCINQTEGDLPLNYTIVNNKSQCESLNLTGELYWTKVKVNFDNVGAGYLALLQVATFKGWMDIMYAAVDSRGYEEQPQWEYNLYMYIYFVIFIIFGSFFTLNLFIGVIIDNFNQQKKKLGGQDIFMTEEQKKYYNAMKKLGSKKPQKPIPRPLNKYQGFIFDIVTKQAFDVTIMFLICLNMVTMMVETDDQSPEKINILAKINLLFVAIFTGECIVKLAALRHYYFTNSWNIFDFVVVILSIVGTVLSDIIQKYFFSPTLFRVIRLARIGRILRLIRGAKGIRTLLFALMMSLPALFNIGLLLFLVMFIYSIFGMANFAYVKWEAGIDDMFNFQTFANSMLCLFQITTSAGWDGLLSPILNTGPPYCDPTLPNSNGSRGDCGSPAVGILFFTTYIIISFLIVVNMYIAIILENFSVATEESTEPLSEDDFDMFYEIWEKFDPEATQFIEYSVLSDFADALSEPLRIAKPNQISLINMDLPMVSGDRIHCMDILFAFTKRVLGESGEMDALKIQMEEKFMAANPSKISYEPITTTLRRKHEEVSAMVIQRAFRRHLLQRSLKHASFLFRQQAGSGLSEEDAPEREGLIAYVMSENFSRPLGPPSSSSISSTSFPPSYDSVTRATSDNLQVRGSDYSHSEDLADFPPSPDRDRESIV
Sequence of Voltage-dependent L-type calcium channel subunit alpha-1C (Q13936 whole entry): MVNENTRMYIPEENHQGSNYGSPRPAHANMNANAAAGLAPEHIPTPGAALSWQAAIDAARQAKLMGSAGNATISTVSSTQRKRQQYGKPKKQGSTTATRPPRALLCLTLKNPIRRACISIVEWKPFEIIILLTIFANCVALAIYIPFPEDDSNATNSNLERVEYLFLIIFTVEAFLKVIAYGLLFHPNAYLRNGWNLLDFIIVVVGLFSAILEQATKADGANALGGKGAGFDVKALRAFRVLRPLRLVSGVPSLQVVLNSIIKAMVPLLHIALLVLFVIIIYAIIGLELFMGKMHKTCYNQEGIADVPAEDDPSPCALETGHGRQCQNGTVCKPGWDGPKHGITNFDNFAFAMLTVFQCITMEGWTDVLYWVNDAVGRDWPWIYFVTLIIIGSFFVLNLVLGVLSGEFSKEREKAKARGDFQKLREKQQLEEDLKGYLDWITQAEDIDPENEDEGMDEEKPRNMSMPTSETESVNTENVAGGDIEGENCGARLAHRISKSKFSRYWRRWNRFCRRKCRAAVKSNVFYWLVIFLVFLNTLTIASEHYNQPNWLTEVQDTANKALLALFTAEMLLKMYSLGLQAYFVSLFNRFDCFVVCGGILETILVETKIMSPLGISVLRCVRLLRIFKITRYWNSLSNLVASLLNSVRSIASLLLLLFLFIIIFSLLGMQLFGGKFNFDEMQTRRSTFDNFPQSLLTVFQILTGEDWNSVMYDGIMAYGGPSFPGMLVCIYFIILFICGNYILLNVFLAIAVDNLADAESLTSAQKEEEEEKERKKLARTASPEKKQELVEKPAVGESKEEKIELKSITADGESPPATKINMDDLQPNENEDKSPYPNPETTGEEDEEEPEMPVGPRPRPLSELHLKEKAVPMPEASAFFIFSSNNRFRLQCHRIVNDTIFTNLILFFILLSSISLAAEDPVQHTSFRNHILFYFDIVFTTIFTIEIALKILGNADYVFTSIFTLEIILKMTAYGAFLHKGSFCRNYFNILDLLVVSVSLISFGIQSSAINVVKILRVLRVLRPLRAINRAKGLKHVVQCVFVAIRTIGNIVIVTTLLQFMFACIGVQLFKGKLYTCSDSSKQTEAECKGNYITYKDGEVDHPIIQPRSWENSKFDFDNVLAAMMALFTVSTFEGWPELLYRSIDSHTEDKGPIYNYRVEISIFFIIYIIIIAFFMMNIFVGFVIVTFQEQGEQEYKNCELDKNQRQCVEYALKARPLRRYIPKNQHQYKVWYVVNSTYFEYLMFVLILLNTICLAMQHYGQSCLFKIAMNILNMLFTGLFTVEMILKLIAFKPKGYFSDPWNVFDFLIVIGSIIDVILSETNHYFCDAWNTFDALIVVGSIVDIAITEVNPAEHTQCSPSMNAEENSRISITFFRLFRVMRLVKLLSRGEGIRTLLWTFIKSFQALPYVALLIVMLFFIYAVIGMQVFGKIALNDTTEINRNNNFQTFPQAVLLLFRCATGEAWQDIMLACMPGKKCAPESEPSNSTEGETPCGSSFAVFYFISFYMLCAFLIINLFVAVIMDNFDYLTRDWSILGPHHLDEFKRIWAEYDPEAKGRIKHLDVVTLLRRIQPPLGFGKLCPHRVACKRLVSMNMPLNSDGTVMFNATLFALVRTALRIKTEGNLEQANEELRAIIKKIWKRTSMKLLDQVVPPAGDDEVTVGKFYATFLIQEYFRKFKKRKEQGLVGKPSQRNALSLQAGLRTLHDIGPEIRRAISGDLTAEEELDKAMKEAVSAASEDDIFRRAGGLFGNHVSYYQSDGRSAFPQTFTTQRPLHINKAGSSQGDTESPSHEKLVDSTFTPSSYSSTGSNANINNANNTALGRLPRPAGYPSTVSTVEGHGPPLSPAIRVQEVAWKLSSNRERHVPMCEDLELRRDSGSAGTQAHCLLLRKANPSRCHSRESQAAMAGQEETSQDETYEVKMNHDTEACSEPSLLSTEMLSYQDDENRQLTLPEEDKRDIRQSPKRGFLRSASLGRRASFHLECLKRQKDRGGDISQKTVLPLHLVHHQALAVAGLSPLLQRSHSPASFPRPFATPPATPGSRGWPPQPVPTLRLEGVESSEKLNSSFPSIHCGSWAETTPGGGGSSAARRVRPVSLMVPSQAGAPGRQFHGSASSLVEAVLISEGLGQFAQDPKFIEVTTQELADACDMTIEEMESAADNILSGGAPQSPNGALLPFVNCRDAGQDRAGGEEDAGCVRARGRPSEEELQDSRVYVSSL

Regarding `COc1ccc2ncc(=O)n(CCN3CCC(NCc4ccc5c(n4)NC(=O)CO5)CC3)c2c1`, the MIC90 in series [1] came to 1 µg/mL (≈ 2.15 µM); in series [2], 0.03 µg/mL (≈ 0.0646 µM). In addition, the clearance in series [3] stood at 252 mL/min/kg. For the same compound, the bioavailability in series [4] was found to be 18%. Further, the IC50 is more than 100 µM in series [5], more than 100 µM in series [6], 92 µM in series [7] and more than 333 µM in series [8].

In the case of `N[C@@H](Cn1c(=O)cnc2ccc(F)cc21)[C@H]1CC[C@H](NCc2ncc3c(n2)NC(=O)CO3)CC1`, the results for the MIC90 in series [1] and in series [2] were 0.5 µg/mL (≈ 1.07 µM) and 1 µg/mL (≈ 2.14 µM), respectively. This compound came in with a clearance in series [3] of 46 mL/min/kg. In series [4], this compound came in with a bioavailability of 2%. The 50% inhibitory concentration (IC50) in series [5] was more than 333 µM; in series [6], more than 100 µM; in series [7], more than 333 µM; in series [8], more than 333 µM.

Source of the values: ChEMBL document CHEMBL3352316, “Optimization of physicochemical properties and safety profile of novel bacterial topoisomerase type II inhibitors (NBTIs) with activity against Pseudomonas aeruginosa” (Bioorg Med Chem, 2014).
